The text below walks through data of ChEMBL document CHEMBL4130517, “Discovery of a Tetrahydrobenzisoxazole Series of γ-Secretase Modulators” (ACS Med Chem Lett, 2017).

Structures are written as SMILES. The source made the active and inactive calls. The calls are words filed in the database; no cut-off is given here.

The target in data set [1] is T1, Gamma-secretase (Homo sapiens) (UniProt Q96BI3+Q9NZ42+Q8WW43+P49768+Q92542+P49810). Put plainly: Modulation of gamma-secretase (unknown origin) expressed in HEK293 cells harboring SCP99-Lon mutation assessed as increase in amyloid beta 37 level at 10 uM by surface enhanced laser desorption/ionization mass spectrometry. It is filed as cell-based.
For data set [2], the target named is T1, Gamma-secretase (Homo sapiens). Put plainly: Modulation of gamma-secretase (unknown origin) expressed in HEK293 cells harboring SCP99-Lon mutation assessed as increase in amyloid beta 38 level at 10 uM by surface enhanced laser desorption/ionization mass spectrometry. It is filed as cell-based.
Data set [3] shares this target. The experiment in a line: Modulation of gamma-secretase (unknown origin) expressed in HEK293 cells harboring SCP99-Lon mutation assessed as reduction in amyloid beta 40 level at 10 uM by surface enhanced laser desorption/ionization mass spectrometry. It is filed as cell-based.
For data set [4] the target is unchanged. Put plainly: Modulation of gamma-secretase (unknown origin) expressed in HEK293 cells harboring SCP99-Lon mutation assessed as ratio of total amyloid beta to amyloid beta 42 level after 5 hrs by sandwich immunoassay. Type of data set: cell-based. Put shortly: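 HEK293 cells exposed 5 h to varied GSM concentrations. Conditioned medium assayed by MSD sandwich electrochemiluminescence immunoassay: Aβ42 with TAG-G2-11/biotin-4G8, total Aβ with TAG-W02/biotin-4G8. Ratio formed from total Aβ and Aβ42.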

For data set [5] the target is unchanged. The experiment in a line: Modulation of gamma-secretase (unknown origin) expressed in HEK293 cells harboring SCP99-Lon mutation assessed as reduction in amyloid beta 42 level at 10 uM by surface enhanced laser desorption/ionization mass spectrometry. Type of data set: cell-based.
The next data set addresses Gamma-secretase. Put plainly: Modulation of gamma-secretase (unknown origin) expressed in HEK293 cells harboring SCP99-Lon mutation assessed as reduction in Abeta42 production after 5 hrs by sandwich immunoassay. It is filed as cell-based, Homo sapiens. Put shortly: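 HEK293 cells incubated 5 h with a range of GSM concentrations. Aβ42 in conditioned medium quantified by MSD sandwich electrochemiluminescence immunoassay, using TAG-G2-11 and biotin-4G8 antibodies.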

A short description of data set [6]: Dissociation constant, pKa of the compound. Type of data set: physicochemical.
The subject of data set [7] is P-gp. Put plainly: Substrate activity at P-gp (unknown origin) assessed as permeability across apical to basolateral side. It is filed as ADME. The conditions noted are these: human, not told; read-out: permeability.
In data set [8] the test system is P-gp. The experiment in a line: Substrate activity at P-gp (unknown origin) assessed as permeability across basolateral to apical side. The settings on record: human, not told; read-out: permeability. It is filed as ADME.
The test system of data set [9] is P-gp. The experiment in a line: Substrate activity at P-gp (unknown origin) assessed as efflux ratio of permeability across basolateral to apical over apical to basolateral side. Type of data set: ADME. The conditions noted are these: human, not told.
The nature of data set [10]: Drug uptake in brain of Sprague-Dawley rat at 30 mg/kg, po after 3 hrs by LC-MS/MS analysis. Type of data set: ADME, organism-based. The settings on record: read-out: Drug uptake. The procedure, abridged: (§1)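 Rats given a single oral dose of 30 mg/kg. Plasma and brain collected 3 h post-dose and drug concentration measured; n = 3.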
Data set [11] can be described thus: Drug uptake in plasma of Sprague-Dawley rat at 30 mg/kg, po after 3 hrs by LC-MS/MS analysis. Type of data set: ADME, organism-based. Put shortly:
as §1

The subject of the next data set is Rattus norvegicus. The experiment in a line: Reduction in amyloid beta 42 level in Sprague-Dawley rat cerebrospinal fluid at 30 mg/kg, po administered as single dose after 3 hrs by sandwich immunoassay relative to control. Type of data set: functional. Also noted: scale not given: the % may be the effect or the level left. The procedure, abridged:
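Non-transgenic rats received a single oral 30 mg/kg dose or vehicle. CSF sampled 3 h later and Aβ42 compared against vehicle-treated animals; n = 5.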

On to `COc1cc(-c2noc3c2CCCC3Nc2ccc(F)cc2)ccc1-n1cnc(C)c1` (stereo in doubt; 14a) [listing 1 of 2 here], for which the outcome in [1], in [2], in data set [3] and in data set [5] was Active. Besides, the Ratio in data set [4] is 499.
Turning to `COc1cc(-c2noc3c2CCCC3(O)c2cc(F)cc(F)c2)ccc1-n1cnc(C)c1` (stereo not given), at Gamma-secretase, the half-inhibitory concentration (IC50) (commonly the point on the concentration scale where inhibition reaches its midpoint) turned out to be 190 nM. In data set [4], the Ratio worked out at 105.
With `COc1cc(-c2noc3c2CCCC3Nc2ccc(F)cc2)ccc1-n1cnc(C)c1` (stereo in doubt; 14b) [listing 1 of 2 here], the Ratio in data set [4] stood at 86.
Take `COc1cc(-c2noc3c2CCCC3NCC(F)(F)F)ccc1-n1cnc(C)c1` (stereo not given): in data set [6], the pKa (as a rule, the negative logarithm of the acid dissociation constant) is 5.42. Moreover, at Gamma-secretase, the IC50 was found to be 460 nM. Also, the Ratio in [4] stood at 43.
Take `COc1cc(-c2noc3c2CCCC3NCc2cc(F)cc(F)c2)ccc1-n1cnc(C)c1` (stereo in doubt; 14d) [listing 1 of 2 here]: in [4], the Ratio worked out at 28.
`COc1cc(-c2noc3c2CCCC3(O)Cc2cc(F)cc(F)c2)ccc1-n1cnc(C)c1` (stereo not given): at Gamma-secretase, the IC50 came out at 150 nM. Besides, the Ratio in data set [4] was found to be 102.
On to `COc1cc(-c2noc3c2CCCC3Nc2ccc(F)cc2)ccc1-n1cnc(C)c1` (stereo in doubt; 14a) [listing 2 of 2 here], for which the Papp A→B with P-gp [7] is 37.6 ×10⁻⁶ cm/s. Also, the Papp B→A with P-gp [8] was determined as 60 ×10⁻⁶ cm/s. Also, in the data set on P-gp [9], the efflux ratio – broadly, a quotient of directional permeabilities that is used to spot active efflux – is 1.6. Also, the pKa in data set [6] is 5.33. Also, the half-maximal inhibitory concentration (IC50) on Gamma-secretase was found to be 39 nM. Further, the concentration at 3 h in [10] turned out to be 14.3 µM; in data set [11], 10.4 µM. This molecule also returned an Activity in the data set on Rattus norvegicus of 58%.
Turning to `COc1cc(-c2noc3c2CCCC3Oc2ccc(F)cc2)ccc1-n1cnc(C)c1` (stereo not given), the IC50 on Gamma-secretase amounted to 290 nM. The Ratio in data set [4] turned out to be 68.
In the case of `COc1cc(-c2noc3c2CCCC3N(C)Cc2ccc(F)cc2)ccc1-n1cnc(C)c1` (stereo not given), the IC50 at Gamma-secretase worked out at 250 nM. Moreover, in [4], the Ratio is 79.
Turning to `CNC1CCCc2c(-c3ccc(-n4cnc(C)c4)c(OC)c3)noc21` (stereo not given), the pKa in data set [6] was 8.1. The IC50 at Gamma-secretase came to 12000 nM. Moreover, the Ratio in [4] worked out at 2.
For `COc1cc(-c2noc3c2CCCC3Nc2ccc(F)cc2)ccc1-n1cnc(C)c1` (stereo in doubt; 14b) [listing 2 of 2 here], on Gamma-secretase, the IC50 worked out at 230 nM.
With `COc1cc(-c2noc3c2CCCC3N[C@H](C)c2ccc(F)cc2)ccc1-n1cnc(C)c1` (stereo not given in full), at Gamma-secretase, the IC50 was 260 nM. Also, in data set [4], the Ratio is 77.
In the case of `COc1cc(-c2noc3c2CCCC3NCc2cc(F)cc(F)c2)ccc1-n1cnc(C)c1` (stereo in doubt; 14d) [listing 2 of 2 here], the IC50 at Gamma-secretase was determined as 640 nM.
On to `COc1cc(-c2noc3c2CCCC3c2cc(F)cc(F)c2)ccc1-n1cnc(C)c1` (stereo not given), for which the IC50 on Gamma-secretase turned out to be 110 nM. In addition, the Ratio in data set [4] was 178.
Regarding `COc1cc(-c2noc3c2CCCC3NCc2ccc(F)cc2)ccc1-n1cnc(C)c1` (stereo not given), the result in [1], in [2], in data set [3] and in data set [5] was Active. The same molecule displayed a pKa in [6] of 7.08. Moreover, at Gamma-secretase, the IC50 was 130 nM. The Ratio in [4] came out at 32.
Regarding `COc1cc(-c2noc3c2CCCC3NCc2cc(F)cc(F)c2)ccc1-n1cnc(C)c1` (stereo in doubt; 14c) [listing 1 of 2 here], the Papp A→B with P-gp [7] was 6.8 ×10⁻⁶ cm/s. The Papp B→A with P-gp [8] was found to be 46.2 ×10⁻⁶ cm/s. The efflux ratio in the data set with P-gp [9] stood at 6.8. Besides, on Gamma-secretase, the IC50 is 29 nM. For the same molecule, the figures for the concentration at 3 h in data set [10] and in data set [11] were 2.19 µM and 6.01 µM, respectively.
As for `COc1cc(-c2noc3c2CCCC3OCc2cc(F)cc(F)c2)ccc1-n1cnc(C)c1` (stereo not given), the IC50 on Gamma-secretase was determined as 510 nM. Further, in [4], the Ratio came out at 39.
For `COc1cc(-c2noc3c2CCCC3NCc2cc(F)cc(F)c2)ccc1-n1cnc(C)c1` (stereo in doubt; 14c) [listing 2 of 2 here], the outcome in data set [1], in [2], in [3] and in [5] was Active. Also, in [4], the Ratio was found to be 575.
With `COc1cc(-c2noc3c2CCCC3NC2CCCCC2)ccc1-n1cnc(C)c1` (stereo not given), the pKa in data set [6] is 8.42. On Gamma-secretase, the IC50 was 310 nM. In data set [4], the Ratio was determined as 64.
For `COc1cc(-c2noc3c2CCCC3Oc2cc(F)cc(F)c2)ccc1-n1cnc(C)c1` (stereo not given), on Gamma-secretase, the half-inhibitory concentration (IC50) was 200 nM. The Ratio in data set [4] worked out at 98.
